High-throughput results as filed in PubChem.
Kir21 block – inhibitors of mouse Kir2.1 inward-rectifier potassium channel | P35561 | HEK293-Kir2.1, FluxOR thallium flux fluorescence; active compounds read low | B-score at 10 µM | hit rate 0.85% among 310,000 | AID 1672;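 active = fluorescence ratio B-score at or below minus 3 SD of library scores, with starting-brightness B-score within 2 SD, cut at about -4.2 in these data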;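 note: channel flux triggered by added potassium and thallium sulfate stimulus; B-score of peak minus minimum fluorescence over baseline after thallium stimulus; more negative B-score means stronger Kir2.1 block with less thallium influx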
KCNK3 inh – human KCNK3 channel inhibition, primary screen | AID 602410 | hit rate 0.84% among 340,000 | CHO-KCNK3 thallium flux, FluxOR fluorescence; active compounds read low | B-score at 10 µM;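 active = B-score under library mean minus 4 SD, starting fluorescence ratio at most library mean plus 5 SD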;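 note: more negative B-score means stronger inhibition of thallium flux through KCNK3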
KCNK9 inh – blocks the human KCNK9 two-pore domain potassium channel. B-score at 10 µM. Q9NPC2. HEK293 KCNK9, FluxOR thallium flux fluorescence; active compounds read low. hit rate 1.2% among 310,000. AID 488922;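 active = ratio B-score over 3 SD below the library mean, with starting fluorescence within 5 SD of its mean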;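 note: negative B-score means less thallium flux so channel inhibition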
KCNQ1 act – human KCNQ1 channel potentiation or activation | P51787 | CHO-K1 KCNQ1, thallium flux FluxOR fluorescence; active compounds read high | B-score at 10 µM | hit rate 0.35% among 310,000 | AID 2648;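 active = fluorescence ratio B-score, a plate-corrected score, at least three library SD, with initial intensity B-score within 5 SD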
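System: CHO-K1 cells stably expressing KCNQ1 / Medium: assay buffer for compound exposure, DMSO matched across wells / Reagent: thallium- and potassium-containing depolarizing buffer / Compound: one concentration, matched DMSO / Incubation: 20 min compound pretreatment at room temperature / Measured by: kinetic FluxOR fluorescence, 10 s baseline plus 110 s post-stimulus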
hERG protect – hERG (human) protection from proarrhythmic block; CHO-hERG, FluxOR thallium flux, dofetilide IC70 present; activation (rescue from dofetilide block), less the hit threshold, % at 10 µM; Q12809; hit rate 0.51% among 310,000;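 active = activation above the mean of controls blocked by dofetilide plus 5 SD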;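 note: thallium influx through hERG after potassium depolarization seen as dye fluorescence rise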
Target sequence (Q12809 whole entry, looked up): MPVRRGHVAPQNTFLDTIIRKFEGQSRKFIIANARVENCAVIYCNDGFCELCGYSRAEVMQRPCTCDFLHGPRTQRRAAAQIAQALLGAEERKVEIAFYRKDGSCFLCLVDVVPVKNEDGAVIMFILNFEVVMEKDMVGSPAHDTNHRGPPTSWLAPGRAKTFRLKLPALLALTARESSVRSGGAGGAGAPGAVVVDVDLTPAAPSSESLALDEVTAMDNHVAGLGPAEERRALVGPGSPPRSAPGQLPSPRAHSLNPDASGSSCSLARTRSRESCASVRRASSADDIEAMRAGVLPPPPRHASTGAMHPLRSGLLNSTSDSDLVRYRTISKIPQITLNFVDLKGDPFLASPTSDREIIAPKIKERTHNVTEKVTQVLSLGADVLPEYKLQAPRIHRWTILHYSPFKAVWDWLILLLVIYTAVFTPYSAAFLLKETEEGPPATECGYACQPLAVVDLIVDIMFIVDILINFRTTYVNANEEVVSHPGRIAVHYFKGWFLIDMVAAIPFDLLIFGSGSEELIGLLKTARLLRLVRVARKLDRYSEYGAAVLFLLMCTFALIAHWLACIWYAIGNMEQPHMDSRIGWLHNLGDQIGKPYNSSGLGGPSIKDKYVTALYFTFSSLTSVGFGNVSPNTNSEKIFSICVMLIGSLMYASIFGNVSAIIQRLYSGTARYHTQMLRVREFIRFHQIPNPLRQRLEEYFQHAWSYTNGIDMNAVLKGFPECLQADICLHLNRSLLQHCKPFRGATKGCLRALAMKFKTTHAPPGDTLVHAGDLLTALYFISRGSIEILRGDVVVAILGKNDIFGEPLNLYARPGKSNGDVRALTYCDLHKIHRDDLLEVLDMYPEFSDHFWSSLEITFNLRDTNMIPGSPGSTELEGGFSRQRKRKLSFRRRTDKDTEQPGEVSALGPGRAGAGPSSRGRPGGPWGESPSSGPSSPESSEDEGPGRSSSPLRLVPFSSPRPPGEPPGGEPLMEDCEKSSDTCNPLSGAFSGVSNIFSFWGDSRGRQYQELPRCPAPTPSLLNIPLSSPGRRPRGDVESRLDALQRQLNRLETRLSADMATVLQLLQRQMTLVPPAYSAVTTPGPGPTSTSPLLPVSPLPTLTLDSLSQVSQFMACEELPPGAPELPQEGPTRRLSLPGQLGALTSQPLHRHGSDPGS
KCNQ1 inh – human KCNQ1 channel inhibition | P51787 | CHO-K1 KCNQ1, FluxOR thallium flux fluorescence; active compounds read high | B-score at 10 µM | hit rate 1.3% among 310,000 | AID 2642;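 active = compounds whose thallium flux B-score, printed positive for inhibition, exceeds three library SD while starting fluorescence stays within three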;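 note: channel opened by potassium depolarization with thallium stimulus after 20 min compound exposure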
Starred values were filed as active, the others as inactive. An excerpt weighted towards active compounds, which were near 3.7% of everything screened.

How did Cc1[nH]c(=O)[nH]c(=O)c1S(=O)(=O)N1CCCC1 do in these assays?
Kir21 block: -2.77; KCNK3 inh: inactive; KCNK9 inh: inactive; KCNQ1 act: inactive; hERG protect: -5.6; KCNQ1 inh: inactive

How did CCCCCCCCCn1c2c(c(=N)c3c1CCC3)CCCC2 do in these assays?
Kir21 block: -14.7*; KCNK3 inh: -12.1*; KCNK9 inh: inactive; KCNQ1 act: inactive; hERG protect: -31.4; KCNQ1 inh: 10*

How did CCC(C)(C)n1nnnc1C(c1cccnc1)N1CCC(Cc2ccccc2)CC1 (centres undefined) do in these assays?
Kir21 block: 0.71; KCNK3 inh: inactive; KCNK9 inh: -7.6*; KCNQ1 act: inactive; hERG protect: -12.7; KCNQ1 inh: inactive

Results for Cc1ccc(-n2ncc3c(NNC(=O)c4cccs4)ncnc32)cc1 ?
Kir21 block: 1.71; KCNK3 inh: inactive; KCNK9 inh: inactive; KCNQ1 act: inactive; hERG protect: 5.7*; KCNQ1 inh: inactive

Results for COc1cc(NS(=O)(=O)c2ccc(NC(C)=O)cc2)nc(OC)n1 ?
Kir21 block: 0.44; KCNK3 inh: inactive; KCNK9 inh: inactive; KCNQ1 act: inactive; hERG protect: -11.9; KCNQ1 inh: inactive

How did Cc1cc(Nc2ccccc2)nc(NCc2ccccc2)n1 do in these assays?
Kir21 block: -10.7*; KCNK3 inh: inactive; KCNK9 inh: inactive; KCNQ1 act: inactive; hERG protect: -22.1; KCNQ1 inh: inactive

What do the screens show for `CSc1ccc(C2NN=C(c3ccccc3)S2)cc1` (centres undefined)?
Kir21 block: -0.19; KCNK3 inh: inactive; KCNK9 inh: inactive; KCNQ1 act: inactive; hERG protect: 15.3*; KCNQ1 inh: inactive

Results for Cc1cccc(NC(=O)CCNC(=O)c2ccc(Br)cc2)c1C ?
Kir21 block: -0.71; KCNK3 inh: inactive; KCNK9 inh: inactive; KCNQ1 act: inactive; hERG protect: -7.0; KCNQ1 inh: inactive

Results for O=C(Nc1ccccc1Br)C1CCN(C(=O)Cc2ccccc2)CC1 ?
Kir21 block: -0.39; KCNK3 inh: inactive; KCNK9 inh: inactive; KCNQ1 act: inactive; hERG protect: -3.5; KCNQ1 inh: inactive

How did CCN(CC)S(=O)(=O)c1ccc(NC(=O)COC(=O)CCc2cc(OC)c(OC)c(OC)c2)cc1 do in these assays?
Kir21 block: 0.55; KCNK3 inh: inactive; KCNK9 inh: inactive; KCNQ1 act: inactive; hERG protect: -7.4; KCNQ1 inh: inactive

Results for Cc1oc2c(cc(NS(=O)(=O)c3ccc(C(C)C)cc3)c3ccccc32)c1C(=O)O ?
Kir21 block: -1.54; KCNK3 inh: inactive; KCNK9 inh: inactive; KCNQ1 act: inactive; hERG protect: -10.3; KCNQ1 inh: 9*

Results for Cc1sc2nc(CSc3ccccc3)nc(N3CCC(C(N)=O)CC3)c2c1C ?
Kir21 block: 0.25; KCNK3 inh: inactive; KCNK9 inh: inactive; KCNQ1 act: inactive; hERG protect: -7.7; KCNQ1 inh: inactive

Results for COc1ccc(C)cc1NC(=O)C(OC(=O)CNC(=O)c1cc(C)cc(C)c1)c1ccccc1 (centres undefined) ?
Kir21 block: -0.1; KCNK3 inh: inactive; KCNK9 inh: -7.96*; KCNQ1 act: inactive; hERG protect: -5.1; KCNQ1 inh: inactive

How did CC#CCN1c2ccccc2[C@]23C[C@@H](C(=O)OC)N(C(=O)c4ccc(Br)cc4)C2=NC(C(=O)OC)=C(C(=O)OC)[C@H]13 do in these assays?
Kir21 block: -0.21; KCNK9 inh: inactive; KCNQ1 act: inactive; hERG protect: -4.3; KCNQ1 inh: inactive

Results for Cc1ccccc1C(=O)N1CCN(C(c2ccccc2)c2ccccc2)CC1 ?
Kir21 block: 0; KCNK3 inh: inactive; KCNK9 inh: inactive; KCNQ1 act: inactive; hERG protect: -8.8; KCNQ1 inh: inactive

How did Cc1ccc(S(=O)(=O)Nc2nc(-c3ccccc3)cs2)cc1 do in these assays?
Kir21 block: -0.63; KCNK3 inh: inactive; KCNK9 inh: inactive; KCNQ1 act: inactive; hERG protect: -11.4; KCNQ1 inh: inactive

Results for Cc1ccc(N2C(=O)C3ON(c4ccccc4)C(CC(C)C)C3C2=O)cc1 (centres undefined) ?
Kir21 block: -0.56; KCNK3 inh: inactive; KCNK9 inh: inactive; KCNQ1 act: inactive; hERG protect: -6.7; KCNQ1 inh: inactive

What do the screens show for `Cc1cc(=O)cc(C)n1-c1ccc(F)cc1F`?
Kir21 block: 0.07; KCNK3 inh: inactive; KCNK9 inh: inactive; KCNQ1 act: inactive; hERG protect: 6.6*; KCNQ1 inh: inactive

How did CC(C(=O)NCc1cccs1)N1CCN(S(=O)(=O)c2ccc3c(c2)OCCCO3)CC1 (centres undefined) do in these assays?
KCNK3 inh: inactive

Results for Cc1ccc(OC(C)C(=O)N2CCCc3ccccc32)cc1 (centres undefined) ?
Kir21 block: -5.48*; KCNK3 inh: inactive; KCNK9 inh: inactive; KCNQ1 act: inactive; hERG protect: -9.8; KCNQ1 inh: inactive

What do the screens show for `CNC(=O)c1ccccc1Nc1ccc(SC(F)F)cc1`?
Kir21 block: 1; KCNK3 inh: inactive; KCNK9 inh: inactive; KCNQ1 act: inactive; hERG protect: -12.0; KCNQ1 inh: 6*

Results for Cc1ccc(/C=C2/SC(=S)N(CCCC(=O)Nc3cc([N+](=O)[O-])ccc3O)C2=O)cc1 ?
Kir21 block: -0.06; KCNK3 inh: inactive; KCNK9 inh: inactive; KCNQ1 act: inactive; hERG protect: -6.2; KCNQ1 inh: 7*

What do the screens show for `CC(C)OC(=O)c1cc(C(=O)c2cc(Cl)ccc2O)coc1=N`?
Kir21 block: -0.46; KCNK3 inh: inactive; KCNK9 inh: inactive; KCNQ1 act: inactive; hERG protect: -9.2; KCNQ1 inh: inactive

What do the screens show for `CCc1ccc(NC(=O)C(C)OC(=O)Cc2cc(OC)c(OC)c(OC)c2)cc1` (centres undefined)?
KCNK3 inh: -10.5*

How did COc1cc(/C=C2/SC(=S)NC2=O)ccc1OS(=O)(=O)c1ccc(C)cc1 do in these assays?
Kir21 block: -1.88; KCNK3 inh: inactive; KCNK9 inh: inactive; KCNQ1 act: 48*; hERG protect: -11.5; KCNQ1 inh: inactive

Results for COc1ccc2oc(C(=O)NCc3cc(OC)c(OC)cc3OC)c(C)c2c1 ?
Kir21 block: 1.34; KCNK3 inh: inactive; KCNK9 inh: inactive; KCNQ1 act: inactive; hERG protect: -8.4; KCNQ1 inh: inactive

Results for COc1ccc(Br)cc1CN(C)C(=O)c1cnc(C)cn1 ?
Kir21 block: 0.81; KCNK3 inh: inactive; KCNK9 inh: inactive; KCNQ1 act: inactive; hERG protect: -4.8; KCNQ1 inh: inactive

How did C/C=C(\C)CN1CCC(Oc2cc(C(=O)NC3CC3)ccc2OC)CC1 do in these assays?
Kir21 block: 0; KCNK3 inh: inactive; KCNK9 inh: inactive; KCNQ1 act: inactive; hERG protect: -1.6; KCNQ1 inh: inactive

What do the screens show for `CN=C(Nc1cc(Cl)ccc1Cl)SC1CC(=O)N(c2ccc(C(=O)OC)cc2)C1=O` (centres undefined)?
Kir21 block: -1.19; KCNK3 inh: inactive; KCNK9 inh: -8.01*; KCNQ1 act: inactive; hERG protect: -12.5; KCNQ1 inh: inactive
